Test results taken from ChEMBL document CHEMBL1949592, “Synthesis and antiviral activity of 2'-deoxy-2'-fluoro-2'-C-methyl-7-deazapurine nucleosides, their phosphoramidate prodrugs and 5'-triphosphates” (Bioorg Med Chem Lett, 2011).

Legend:
[1] = tested on: Hepatitis C virus; assay: Antiviral activity against Hepatitis C virus infected in human HuH7 cells assessed as decrease in viral RNA level after 96 hrs by RT-PCR; assay type: functional, organism-based, Hepacivirus hominis; settings: Huh-7, 96 h
[2] = tested on: Huh-7; assay: Cytotoxicity against human HuH7 cells assessed as reduction of 50% rRNA level after 96 hrs; assay type: cell-based; settings: huh-7, 96 h
Method in brief: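 Huh-7 cells carrying the HCV replicon were exposed to compound for 96 h. Toxicity was read as a fall in cellular rRNA.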

[3] = tested on: Human immunodeficiency virus 1; assay: Antiviral activity against HIV1 LAV1 infected in PHA-stimulated human PBMC assessed as reduction in RT activity after 6 days by micromethod-based beta scintillation counting; assay type: functional, organism-based; settings: Human immunodeficiency virus 1, LAV1, 144 h
[4] = tested on: PBMC; assay: Cytotoxicity against human PBMC after 6 days by trypan blue exclusion method; assay type: cell-based; settings: 144 h
[5] = tested on: Vero; assay: Cytotoxicity against african green monkey Vero cells after 3 days by hemocytometer analysis; assay type: cell-based; settings: Chlorocebus sabaeus, 72 h
[6] = tested on: CCRF-CEM; assay: Cytotoxicity against human CEM cells after 6 days by trypan blue exclusion method; assay type: cell-based; settings: 144 h

SMILES | EC50 [1] [µM] | EC90 [1] [µM] | CC50 [2] [µM] | EC50 [3] [µM] | EC90 [3] [µM] | IC50 [4] [µM] | IC50 [5] [µM] | IC50 [6] [µM]
CNc1ncnc2c1c(F)cn2[C@@H]1O[C@H](CO)[C@@H](O)[C@@]1(C)F | > 10 | > 10 | > 10 | > 100 | > 100 | > 100 | > 100 | > 100
C[C@@]1(F)[C@H](O)[C@@H](CO)O[C@@H]1n1ccc2c(N)ncnc21 | > 10 |  |  | > 100 |  | > 100 | > 100 | > 100
C[C@@]1(F)[C@H](O)[C@@H](CO)O[C@@H]1n1cc(Cl)c2c(N)ncnc21 | < 10 |  |  | > 100 | > 100 | > 100 | > 100 | 96
C[C@@]1(F)[C@H](O)[C@@H](CO)O[C@@H]1n1cc(F)c2c(N)ncnc21 | > 10 |  | > 10 | > 100 |  | > 100 | > 100 | 8.1
Cc1cn([C@H]2C[C@H](N=[N+]=[N-])[C@@H](CO)O2)c(=O)[nH]c1=O [ZIDOVUDINE] | > 10 | > 10 | > 10 | 0.0033 | 0.028 | > 100 |  | 
C#Cc1cn([C@@H]2O[C@H](CO)[C@@H](O)[C@@]2(C)F)c2ncnc(N)c12 | < 10 |  |  | 59.1 | > 100 | 94.1 | > 100 | > 100
C[C@@]1(F)[C@H](O)[C@@H](CO)O[C@@H]1n1cc(I)c2c(N)nc(N)nc21 | > 10 |  |  | > 100 | > 100 | > 100 | > 100 | > 100
COC(=O)/C=C/c1cn([C@@H]2O[C@H](CO)[C@@H](O)[C@@]2(C)F)c2ncnc(N)c12 | > 10 | > 10 |  | > 100 | > 100 | > 100 | > 100 | > 100
CCc1cn([C@@H]2O[C@H](CO)[C@@H](O)[C@@]2(C)F)c2ncnc(N)c12 | < 10 |  |  | 19 | > 100 | 20.7 | > 100 | > 100
CCc1cn([C@H]2O[C@H](CO)[C@@H](O)[C@@]2(C)F)c2ncnc(N)c12 | > 10 | > 10 | > 10 | 95.5 |  | > 100 | > 100 | > 100
C[C@@]1(F)[C@H](O)[C@@H](CO)O[C@@H]1n1cc(Br)c2c(N)ncnc21 | < 10 |  | > 10 | ≥ 100 |  | 89.1 | 71.1 | 76
C#Cc1cn([C@@H]2O[C@H](CO)[C@@H](O)[C@@]2(C)F)c2nc(N)nc(N)c12 | > 10 |  |  | 84.4 | > 100 | > 100 | > 100 | > 100
C=Cc1cn([C@@H]2O[C@H](CO)[C@@H](O)[C@@]2(C)F)c2ncnc(N)c12 | 1.8 | 7.6 | 4.5 | 14.7 | 44.8 | 4.8 | 10.1 | 3.5
C[C@@]1(O)[C@H](O)[C@@H](CO)O[C@H]1n1ccc(N)nc1=O | 2.8 | 9.6 | > 10 | 47.5 | 100 | 47.4 | > 100 | 54.4
C[C@@]1(F)[C@H](O)[C@@H](CO)O[C@H]1n1cc(I)c2c(N)nc(N)nc21 | > 10 | > 10 | > 10 | 99.5 |  | 72.9 | 62.8 | 85.4
CCOC(=O)[C@H](C)NP(=O)(OC[C@H]1O[C@@H](n2cc(I)c3c(N)nc(N)nc32)[C@](C)(F)[C@@H]1O)Oc1ccccc1 (some centres not stated) | > 10 | > 10 | > 10 | 26.7 | > 100 | 67.4 | 65.1 | > 100
C[C@@]1(F)[C@H](O)[C@@H](CO)O[C@H]1n1cc(Br)c2c(N)ncnc21 | < 10 | > 10 | < 10 | > 100 | > 100 | 74.2 | 53.1 | 50.5
CNc1ncnc2c1c(F)cn2[C@H]1O[C@H](CO)[C@@H](O)[C@@]1(C)F | > 10 |  |  | > 100 |  | > 100 | > 100 | > 100
C#Cc1cn([C@H]2O[C@H](CO)[C@@H](O)[C@@]2(C)F)c2ncnc(N)c12 | < 10 | > 10 | > 10 | 95.2 |  | > 100 | > 100 | > 100
C[C@@]1(F)[C@H](O)[C@@H](CO)O[C@H]1n1cc(Cl)c2c(N)ncnc21 | < 10 | > 10 | > 10 | 82.4 |  | 18.5 | > 100 | > 100
COc1ncnc2c1ccn2[C@@H]1O[C@H](CO)[C@@H](O)[C@@]1(C)F | > 10 | > 10 |  | 24.8 | 85.6 | > 100 | > 100 | > 100
C[C@@]1(F)[C@H](O)[C@@H](CO)O[C@H]1n1ccc2c(N)ncnc21 | > 10 | > 10 | > 10 | > 100 | > 100 | > 100 | > 100 | > 100
C[C@@]1(F)[C@H](O)[C@@H](CO)O[C@@H]1n1ccc2c(N)nc(N)nc21 | > 10 |  |  | > 100 | > 100 | > 100 | > 100 | > 100
C[C@@]1(F)[C@H](O)[C@@H](CO)O[C@H]1n1cc(F)c2c(N)ncnc21 | > 10 | > 10 |  | > 100 | > 100 | > 100 | > 100 | > 100
CCOC(=O)[C@H](C)NP(=O)(OC[C@H]1O[C@@H](n2cc(I)c3c(N)ncnc32)[C@](C)(F)[C@@H]1O)Oc1ccccc1 (some centres not stated) | > 10 | > 10 | > 10 | 58.1 | > 100 | 17.4 | 17.8 | 13.5
C=Cc1cn([C@H]2O[C@H](CO)[C@@H](O)[C@@]2(C)F)c2ncnc(N)c12 | 5.6 | 18.4 | 8.3 | 35.5 | 65.2 | 21 | 14.6 | 16
COc1ncnc2c1ccn2[C@H]1O[C@H](CO)[C@@H](O)[C@@]1(C)F | > 10 |  | > 10 | ≥ 100 | ≥ 100 | > 100 | > 100 | > 100
CCOC(=O)[C@H](C)NP(=O)(OC[C@H]1O[C@@H](n2cc(F)c3c(N)ncnc32)[C@](C)(F)[C@@H]1O)Oc1ccccc1 (some centres not stated) | > 10 | > 10 | > 10 | 39.4 | 98.8 | > 100 | > 100 | > 100
